Results gathered from unrelated publications.
Lines come from different studies, so protocols differ.
Cell line: MCF7
Read-out: cell growth or viability

COc1cccc(-c2nc3ccccc3n2Cc2ccccc2)c1 — IC50 (MTT): 24.8 µM
COc1cc2ncnc(Nc3ccc(F)c(Cl)c3)c2cc1NC(=O)N/N=C/c1cccn1CCCN(C)C — IC50 (MTT; 72 h): 1.26 µM
Oc1ncnc2cc(Nc3nc(-c4ccc(F)cc4)cs3)ccc12 — IC50 (MTT): 3.71 µM
O=C(N/N=C/c1cccn1CCN1CCOCC1)Nc1cc2c(Nc3ccc(F)c(Cl)c3)ncnc2cc1O[C@H]1CCOC1 — IC50 (MTT; 72 h): 2.13 µM
Cc1ccc2nc(-c3cc(Br)ccc3O)[nH]c2c1 — IC50 (MTT; 48 h): 4.37 µM
COc1cc(Nc2nccc(-c3cnn4nc(OC)ccc34)n2)cc(C(F)(F)F)c1 — IC50 (ATP luminescence): 0.95 µM
CC/C(=C(\c1ccc(O)cc1)c1ccc(OCCN(C)C)cc1)c1ccccc1 — IC50 (5 days): 4.22 µM
COc1c2c(cc3c1OCO3)[C@]13C=C[C@H](OC)C[C@H]1N(C2)C[C@H]3OC(=O)c1cccc(C)c1 — IC50 (WST-1): > 10 µM
CC(C)(C)c1ccc(S(=O)(=O)NN=Cc2cn(CCN3CCOCC3)c3ccccc23)cc1 — IC50 (MTT; 48 h): 67.8 µM
COc1cccc2c3c(c[n+](C)c12)sc1cccc(F)c13 — IC50 (MTT; 72 h): 3 µM
O=c1cc(CO)occ1[O-].[Cl-].[W+4].c1cc[cH-]c1.c1cc[cH-]c1 — IC50 (MTT): 590 µM
O=S(=O)(NN=Cc1cn(CCN2CCOCC2)c2ccccc12)c1ccccc1 — IC50 (MTT; 48 h): 73.2 µM
Oc1ccccc1-c1ccc2ncnc(Nc3cccc(C(F)(F)F)c3)c2c1 — IC50 (MTT; 24 h): 7.13 µM
CSc1nc(/N=C/c2cc([N+](=O)[O-])ccc2O)n(-c2ccc(C(=O)O)cc2)n1 — IC50 (MTT): 20 µM
O=[N+]([O-])c1ccc(S(=O)(=O)NN=Cc2cn(CCN3CCOCC3)c3ccccc23)cc1 — IC50 (MTT; 48 h): 82 µM
COc1cc(CNCC2CCNCC2)ccc1OCc1cccc(C)c1 — IC50 (MTT; 72 h): > 100 µM
O=C(NC(=S)Nc1ccccc1)c1ccc2ccccc2c1 — IC50 (48 h): 5.11 µM
CCN(CC)C/C=N/NC(=O)Nc1cc2c(Nc3ccc(F)c(Cl)c3)ncnc2cc1OC — IC50 (MTT; 72 h): 3.28 µM
O=C1Nc2c(C(F)(F)F)cccc2[C@@]1(c1ccc(O)cc1)c1ccc(OC(F)(F)F)cc1 — IC50 (resazurin; 72 h): 0.014 µM
COc1cccc2c1C(=O)c1c(O)c3c(c(O)c1C2=O)C[C@@](O)(C(=O)CO)C[C@@H]3O[C@H]1C[C@H](N)[C@H](O)[C@H](C)O1 — IC50 (MTT; 48 h): 3.1 µM
C=CCn1c(-c2ccc([N+](=O)[O-])cc2)nc2ccc(C)cc21 — IC50 (MTT): 71.1 µM
CSc1nc(NC(=S)NCCc2ccccc2)n(-c2ccc(C(=O)O)cc2)n1 — IC50 (MTT): 15.6 µM
O=C(N/N=C/c1cccn1CCCN1CCCC1)Nc1cc2c(Nc3ccc(F)c(Cl)c3)ncnc2cc1O[C@H]1CCOC1 — IC50 (MTT; 72 h): 2.41 µM
CC[C@H](C)C(=O)O[C@H]1C[C@H](O)C=C2C=C[C@H](C)[C@H](CC[C@@H](O)C[C@@H](O)CC(=O)O)[C@H]21 — IC50 (SRB; 72 h): 98 µg/mL
CC(=O)O[C@H]1C(=O)[C@@]2(C)[C@H]([C@H](OC(=O)c3ccccc3)[C@]3(O)C[C@H](OC(=O)[C@H](O)[C@@H](NC(=O)c4ccccc4)c4ccccc4)C(C)=C1C3(C)C)[C@]1(OC(C)=O)CO[C@@H]1C[C@@H]2O — IC50 (MTT; 48 h): 2.35 µM
CCN(CC)C/C=N/NC(=O)Nc1cc2c(Nc3ccc(F)c(Cl)c3)ncnc2cc1O[C@H]1CCOC1 — IC50 (MTT; 72 h): 2.34 µM
FC(F)(F)c1cccc(Nc2ncnc3ccc(-c4ccc5c(c4)OCO5)cc23)c1 — IC50 (MTT; 24 h): 6.74 µM
COc1cc2c(Nc3ccc(NC(=O)c4ccccc4)cc3)ncnc2cc1OCCCN1CCOCC1 — IC50 (MTS; 48 h): 3.1 µM
COc1cccc2c1C(=O)c1c(O)c3c(c(O)c1C2=O)C[C@@](O)(C(=O)CO)C[C@@H]3O[C@H]1C[C@H](N)[C@H](O)[C@H](C)O1 — IC50 (48 h): 1.2 µM
O=C(N/N=C/CN1CCOCC1)Nc1cc2c(Nc3ccc(F)c(Cl)c3)ncnc2cc1O[C@H]1CCOC1 — IC50 (MTT; 72 h): 1.08 µM
CC1(C)[C@@H](O)CC[C@]2(C)[C@H]3C(=O)C=C4[C@@H]5C[C@@](C)(C(=O)O)CC[C@]5(C)CC[C@@]4(C)[C@]3(C)CC[C@@H]12 — IC50 (MTT; 48 h): > 100 µM
CSc1nc(/N=C/c2cccc(O)c2)n(-c2ccc(C(=O)O)cc2)n1 — IC50 (MTT): 31.2 µM
CCN(CC)CCn1cccc1/C=N/NC(=O)Nc1cc2c(Nc3ccc(F)c(Cl)c3)ncnc2cc1O[C@H]1CCOC1 — IC50 (MTT; 72 h): 1.28 µM
COc1ccc(-c2nn(-c3ccc(S(C)(=O)=O)cc3)cc2C=N/N=c2\[nH]c(-c3ccc([N+](=O)[O-])cc3)cs2)cc1 — IC50 (MTT; 48 h): 2.15 µM
Oc1ncnc2cc(Nc3nc(-c4ccc(C(F)(F)F)cc4)cs3)ccc12 — IC50 (MTT): 2.86 µM
CN(C)CCn1cccc1/C=N/NC(=O)Nc1cc2c(Nc3ccc(F)c(Cl)c3)ncnc2cc1O[C@H]1CCOC1 — IC50 (MTT; 72 h): 4.82 µM
C=CCn1c(-c2ccc(Cl)c(Cl)c2)nc2ccccc21 — IC50 (MTT): 50 µM
O=c1c(O)c(-c2ccc(O)c(O)c2)oc2cc(O)cc(O)c12 — IC50 (WST-1; 48 h): 11.7 µM
O=C(/N=C1\SCC(=O)N1C1CCCCC1)c1ccc2ccccc2c1 — IC50 (48 h): 7.96 µM
Fc1ccc(-c2nc3ccccc3[nH]2)cc1 — IC50 (MTT; 48 h): 68 µM
O=c1ccn(Cc2cn(-c3c4ccccc4nc4ccccc34)nn2)c(=O)[nH]1 — IC50 (MTT): 10.9 µM
Cc1ccc2nc(-c3cccnc3)[nH]c2c1 — IC50 (MTT; 48 h): 51.1 µM
O=C(/C=C/c1ccccc1)c1ccccc1 — IC50 (resazurin; 72 h): > 50 µM
O=c1cc(-c2ccc(O)c(O)c2)oc2cc(O)cc(O)c12 — IC50 (WST-1; 48 h): 13.4 µM
FC(F)(F)c1cccc(Nc2ncnc3ccc(-c4ccc(Cl)cc4)cc23)c1 — IC50 (MTT; 24 h): 12.3 µM
COc1ccnc(-c2cc(OC)ccn2)c1 — IC50 (MTT; 48 h): > 50 µM
c1cncc(-c2nc3ccccc3[nH]2)c1 — IC50 (MTT; 48 h): > 100 µM
CC(C)Cc1ccc(-c2nn(-c3ccc(S(C)(=O)=O)cc3)cc2/C=N/N=c2\[nH]c(-c3ccc(Br)cc3)cs2)cc1 — IC50 (MTT; 48 h): 8.26 µM
